Laboratory results from ChEMBL document CHEMBL4699489, “Optimized Opioid-Neurotensin Multitarget Peptides: From Design to Structure-Activity Relationship Studies” (J Med Chem, 2020).
Activity calls are given as the source filed them. Numbered stars: 1 amine (or outer) side, 2 acyl side, 3 side chain; on linkers, the order of the positions; unused ones are H or OH. Square brackets hold non-standard residues; d marks the D form. Peptide text beside a SMILES is read from it. X1 = O=C1[C@@H](N[*:1])Cc2ccccc2CN1CCC(=O)[*:2]; X2 = O=C([C@@H]1Cc2cc(O)ccc2CN1[*:1])[*:2]; Dmt = Cc1cc(O)cc(C)c1C[C@H](N)C(=O)O; β3hR = N=C(N)NCCC[C@H](N)CC(=O)O; Tle = CC(C)(C)[C@H](N)C(=O)O

Tests used:
[1] = target: T1, Mu-type opioid receptor (Homo sapiens, UniProt P35372); assay: Displacement of [3H]-DAMGO from recombinant human mu opioid receptor expressed in CHO cell membrane incubated for 60 mins by liquid scintillation counting method; assay type: cell membranes
Method in brief: (§1)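 Membranes from CHO-hMOR, -hDOR or -hKOR cells, homogenized and washed in 50 mM Tris-HCl pH 7.4. Membranes (15–20 μg) incubated with [3H]DAMGO (MOR), [3H]diprenorphine (DOR) or [3H]U69,593 (KOR) plus graded peptide, 60 min at 25 °C. Nonspecific binding with 1–10 μM of the unlabelled ligand. GF/C filtration, scintillation counting. Ki by Cheng–Prusoff. Duplicate, three independent experiments.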

[2] = target: T2, Delta-type opioid receptor (Homo sapiens, UniProt P41143); assay: Displacement of [3H]-Diprenorphine from recombinant human delta opioid receptor expressed in CHO cell membrane incubated for 60 mins by liquid scintillation counting method; assay type: cell membranes; method in brief: as §1
[3] = target: T3, Kappa-type opioid receptor (Homo sapiens, UniProt P41145); assay: Displacement of [3H]-U69593 from recombinant human kappa opioid receptor expressed in CHO cell membrane incubated for 60 mins by liquid scintillation counting method; assay type: cell membranes; method in brief: as §1
[4] = target: T1, Mu-type opioid receptor; assay: Agonist activity at human MOR expressed in CHO cell membranes assessed as stimulation of [35S]-GTPgammaS binding incubated for 1 hr by liquid scintillation counting assay relative to DAMGO; assay type: functional; details: time 60.0 min
Method in brief: (§2)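 Membranes from CHO cells stably expressing hMOR, hDOR or hKOR, prepared in 20 mM HEPES, 10 mM MgCl2, 100 mM NaCl, pH 7.4. Membranes (5–10 μg) incubated with 0.05 nM [35S]GTPγS, 10 μM GDP and graded peptide concentrations, 60 min at 25 °C. Nonspecific binding with 10 μM GTPγS, basal without ligand. GF/B filtration, scintillation counting. EC50 and Emax by nonlinear regression; Emax relative to DAMGO, DPDPE or U69,593. Duplicate, three independent experiments.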

[5] = target: T1, Mu-type opioid receptor; assay: Agonist activity at human MOR expressed in human U2OS cells assessed as increase in beta arrestin2 recruitment incubated for 90 mins by pathhunter beta-arrestin assay; assay type: cell-based
Method in brief: (§3)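 U2OS cells stably coexpressing hMOR and enzyme acceptor-tagged β-arrestin-2, seeded at 5000 cells/well and kept 24 h at 37 °C. Graded peptide concentrations in PBS added for 90 min at 37 °C, then detection mix for 60 min at room temperature. Chemiluminescence read-out. EC50 and Emax (relative to DAMGO) by nonlinear regression. Duplicate, three independent experiments.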

[6] = target: T1, Mu-type opioid receptor; assay: Agonist activity at human MOR expressed in human U2OS cells assessed as increase in beta arrestin2 recruitment incubated for 90 mins by pathhunter beta-arrestin assay relative to DAMGO; assay type: cell-based; details: filed as partial agonist; method in brief: as §3
[7] = target: T2, Delta-type opioid receptor; assay: Agonist activity at human DOR stably expressed in CHO cell membranes assessed as stimulation of [35S]-GTPgammaS binding incubated for 1 hr by liquid scintillation counting assay; assay type: functional; method in brief: as §2
[8] = target: T2, Delta-type opioid receptor; assay: Agonist activity at human DOR stably expressed in CHO cell membranes assessed as stimulation of [35S]-GTPgammaS binding incubated for 1 hr by liquid scintillation counting assay relative to DPDPE; assay type: functional; details: time 60.0 min; method in brief: as §2
[9] = target: T3, Kappa-type opioid receptor; assay: Agonist activity at human KOR stably expressed in CHO cell membranes assessed as stimulation of [35S]-GTPgammaS binding incubated for 1 hr by liquid scintillation counting assay; assay type: functional; method in brief: as §2
[10] = tested on: Mus musculus; assay: Antinociceptive activity in CD-1 mouse model of thermal-induced nociception assessed as increase in tail withdrawal latency 1.82 umol/kg, sc measured after 2 to 24 hrs by tail-flick test; assay type: functional, organism-based; details: dose 1.82 µmol/kg, time hrs 2-24
Method in brief: (§4)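 Male CD-1 mice, 30–35 g, 8 weeks old, 5–6 per group, each mouse tested once. Peptide or saline given sc. Radiant-heat tail-flick latency measured before dosing and at 15 min, 30 min, hourly to 8 h, and at 24 h, with a 10 s cutoff. %MPE = [(test latency − basal latency)/(cutoff − basal latency)] × 100. Two-way ANOVA with Bonferroni post hoc test, P < 0.05.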

[11] = tested on: Mus musculus; assay: Antinociceptive activity in CD-1 mouse model of thermal-induced nociception assessed as maximum possible effect at 1.82 umol/kg, sc measured at 1 hr by tail-flick test; assay type: functional; details: dose 1.82 µmol/kg
[12] = target: T4, Neurotensin receptor type 1 (Homo sapiens, UniProt P30989); assay: Displacement of [125I]-neurotensin from human recombinant NTS1 stably expressed in CHO-K1 cell membranes incubated for 60 mins by gamma counter method
[13] = target: Neurotensin receptor type 2 (Homo sapiens, UniProt O95665); assay: Displacement of [125I]-neurotensin from human recombinant NTS2 stably expressed in human 1321N1 cell membranes incubated for 60 mins by gamma counter method
[14] = target: T1, Mu-type opioid receptor; assay: Agonist activity at human MOR stably expressed in CHO cell membranes assessed as stimulation of [35S]-GTPgammaS binding incubated for 1 hr by liquid scintillation counting assay; assay type: functional; method in brief: as §2
[15] = target: T3, Kappa-type opioid receptor; assay: Agonist activity at human KOR stably expressed in CHO cell membranes assessed as stimulation of [35S]-GTPgammaS binding incubated for 1 hr by liquid scintillation counting assay relative to U69593; assay type: functional; details: time 60.0 min; method in brief: as §2
[16] = target: T4, Neurotensin receptor type 1; assay: Agonist activity at human NTS1 expressed in HEK293 cells co-expressing Galphaq/RlucII/GFP10-Ggamma1/Gbeta1 assessed as increase in Galphaq activation incubated for 10 mins in presence of coelenterazine 400A by BRET assay; assay type: cell-based
[17] = target: T4, Neurotensin receptor type 1; assay: Agonist activity at human NTS1 expressed in HEK293 cells co-expressing Galphaq/RlucII/GFP10-Ggamma1/Gbeta1 assessed as increase in Gq activation incubated for 10 mins in presence of coelenterazine 400A by BRET assay relative to NT (8-13); assay type: cell-based
[18] = tested on: Mus musculus; assay: Antinociceptive activity in CD-1 mouse model of thermal-induced nociception assessed as maximum possible effect at 5.52 umol/kg, sc measured at 1 hr interval for 2 to 3 hrs by tail-flick test; assay type: functional; details: dose 5.52 µmol/kg; time hrs 2-3; method in brief: as §4
[19] = tested on: Mus musculus; assay: Antinociceptive activity in CD-1 mouse model of thermal-induced nociception assessed as increase in tail withdrawal latency at 5.52 umol/kg, sc measured after 3 hrs by tail-flick test; assay type: functional, organism-based; details: dose 5.52 µmol/kg, time hrs >=3; method in brief: as §4
[20] = target: T1, Mu-type opioid receptor; assay: Potency index, ratio of PK20 Ki to test compound Ki for displacement of [3H]-DAMGO from recombinant human mu opioid receptor expressed in CHO cell membranes
[21] = target: T4, Neurotensin receptor type 1; assay: […], ratio of compound EC50 to NT(8-13) EC50 for agonist activity at human NTS1 expressed in HEK293 cells co-expressing Galphaq/RlucII/GFP10-Ggamma1/Gbeta1 assessed as increase in Gq activation incubated for 10 mins in presence of coelenterazine 400A by measuring fold value by BRET assay; assay type: cell-based; details: hek293, 10 min
[22] = tested on: Mus musculus; assay: Antinociceptive activity in CD-1 mouse model of thermal-induced nociception assessed as increase in tail withdrawal latency at 2.64 umol/kg, sc measured up to 8 hrs by tail-flick test; assay type: functional, organism-based; details: dose 2.64 µmol/kg, time hrs <=8; method in brief: as §4
[23] = tested on: Mus musculus; assay: Antinociceptive activity in CD-1 mouse model of thermal-induced nociception assessed as maximum possible effect at 2.64 uM/kg, sc measured at 1 hr interval for 2 to 7 hrs by tail-flick test; assay type: functional; details: dose 2.64 µmol/kg; time hrs 2-7; method in brief: as §4

T3 sequence (P41145 whole entry): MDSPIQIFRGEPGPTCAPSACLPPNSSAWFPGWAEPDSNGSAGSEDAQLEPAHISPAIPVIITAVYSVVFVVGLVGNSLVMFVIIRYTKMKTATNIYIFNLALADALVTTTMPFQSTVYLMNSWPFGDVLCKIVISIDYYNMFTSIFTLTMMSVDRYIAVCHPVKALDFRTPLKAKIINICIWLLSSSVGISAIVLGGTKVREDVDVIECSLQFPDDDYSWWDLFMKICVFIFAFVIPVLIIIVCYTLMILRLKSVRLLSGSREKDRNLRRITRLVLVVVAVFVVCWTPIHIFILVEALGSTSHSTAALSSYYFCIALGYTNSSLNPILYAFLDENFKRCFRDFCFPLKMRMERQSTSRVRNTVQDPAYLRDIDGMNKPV
T2 sequence (P41143 whole entry): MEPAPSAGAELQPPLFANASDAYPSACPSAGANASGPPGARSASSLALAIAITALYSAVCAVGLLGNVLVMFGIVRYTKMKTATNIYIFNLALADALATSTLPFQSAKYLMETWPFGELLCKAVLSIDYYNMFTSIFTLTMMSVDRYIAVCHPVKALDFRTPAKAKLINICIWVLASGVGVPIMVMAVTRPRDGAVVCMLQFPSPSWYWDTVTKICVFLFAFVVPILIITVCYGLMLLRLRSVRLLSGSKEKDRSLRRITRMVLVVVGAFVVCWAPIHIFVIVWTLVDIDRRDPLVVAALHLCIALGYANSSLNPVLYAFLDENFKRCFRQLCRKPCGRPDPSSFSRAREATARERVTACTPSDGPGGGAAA
Neurotensin receptor type 2, sequence (O95665 whole entry): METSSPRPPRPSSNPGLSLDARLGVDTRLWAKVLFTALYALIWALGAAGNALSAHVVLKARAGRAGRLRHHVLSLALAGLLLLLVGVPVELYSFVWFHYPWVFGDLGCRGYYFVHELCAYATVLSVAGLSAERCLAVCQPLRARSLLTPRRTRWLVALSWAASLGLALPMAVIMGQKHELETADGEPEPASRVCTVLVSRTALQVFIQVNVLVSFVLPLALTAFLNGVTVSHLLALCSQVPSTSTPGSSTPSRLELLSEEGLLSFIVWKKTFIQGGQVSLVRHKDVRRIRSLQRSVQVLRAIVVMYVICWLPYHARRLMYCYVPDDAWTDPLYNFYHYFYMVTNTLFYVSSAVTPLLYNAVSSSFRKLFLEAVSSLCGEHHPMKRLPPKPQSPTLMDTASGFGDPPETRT
T1 sequence (P35372 whole entry): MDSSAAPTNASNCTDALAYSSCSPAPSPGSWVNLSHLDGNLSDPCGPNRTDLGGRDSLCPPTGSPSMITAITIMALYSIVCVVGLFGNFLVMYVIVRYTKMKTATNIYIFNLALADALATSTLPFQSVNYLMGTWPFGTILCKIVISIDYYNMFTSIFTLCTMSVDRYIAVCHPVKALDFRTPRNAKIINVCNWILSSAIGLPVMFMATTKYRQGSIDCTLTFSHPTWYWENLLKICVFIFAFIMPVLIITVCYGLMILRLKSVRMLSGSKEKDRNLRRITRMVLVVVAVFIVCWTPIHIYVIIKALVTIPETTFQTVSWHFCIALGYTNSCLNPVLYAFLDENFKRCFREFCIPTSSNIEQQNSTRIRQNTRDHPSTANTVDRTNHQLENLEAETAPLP
T4 sequence (P30989 whole entry): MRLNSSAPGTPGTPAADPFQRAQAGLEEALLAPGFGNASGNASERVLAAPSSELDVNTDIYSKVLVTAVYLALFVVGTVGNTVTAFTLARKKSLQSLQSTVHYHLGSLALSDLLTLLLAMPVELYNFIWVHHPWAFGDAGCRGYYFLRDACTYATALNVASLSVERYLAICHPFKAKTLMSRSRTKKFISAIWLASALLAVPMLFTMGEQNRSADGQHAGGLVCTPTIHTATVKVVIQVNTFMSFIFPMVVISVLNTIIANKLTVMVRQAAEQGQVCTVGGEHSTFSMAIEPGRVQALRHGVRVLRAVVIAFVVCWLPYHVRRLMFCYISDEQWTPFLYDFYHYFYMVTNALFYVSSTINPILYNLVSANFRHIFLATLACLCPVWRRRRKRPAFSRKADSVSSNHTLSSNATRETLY

Row | Structure (SMILES) | Ki [1] [nM] | Ki [2] [nM] | Ki [3] [nM] | Emax ([4]; filed as agonist) [%] | EC50 [5] [nM] | Emax [6] [%] | EC50 [7] [nM] | Emax ([8]; filed as agonist) [%] | EC50 [9] [nM] | Ki [12] [nM] | Ki [13] [nM] | EC50 [14] [nM] | Emax ([15]; filed as partial agonist) [%] | EC50 [16] [nM] | Emax [17] [%] | other results
1 | Cc1cc(O)cc(C)c1C[C@H](N)C(=O)N[C@H](CCCNC(=N)N)C(=O)N[C@H]1Cc2ccccc2CN(CCC(N)=O)C1=O | 0.14 | 1.51 | 16.6 | 100 | 5.53 | 107 | 1.27 | 104 | > 10000 |  |  |  |  |  |  | Activity [10]: inactive; MPE [11]: 80%
2 | Cc1cc(O)cc(C)c1C[C@H](N)C(=O)N[C@H](CCCCN)C(=O)N[C@@H](Cc1ccccc1)C(=O)N[C@@H](Cc1ccccc1)C(=O)N[C@@H](CCCCN)C(=O)N[C@@H](CCCCN)C(=O)N1CCC[C@H]1C(=O)N[C@@H](Cc1ccccc1)C(=O)N[C@H](C(=O)N[C@@H](CC(C)C)C(=O)O)C(C)(C)C (H-[Dmt][dK]FFKKPF[Tle]L-OH) | 4.13 | 46.4 | 33.5 |  | 956 | 69 | 479 |  | 47.1 | 188 | 29.5 | 13.3 | 65 | 19.1 | 101 | Emax ([4]; filed as partial agonist): 91%; Emax ([8]; filed as partial agonist): 78%; MPE [18]: 80%; Activity [19]: inactive
3 | Cc1cc(O)cc(C)c1C[C@H](N)C(=O)N[C@H](CCCNC(=N)N)C(=O)N[C@H]1Cc2ccccc2CN(CCC(=O)N[C@@H](CCCNC(=N)N)C(=O)N[C@@H](CCCNC(=N)N)C(=O)N2CCC[C@H]2C(=O)N2Cc3ccc(O)cc3C[C@H]2C(=O)N[C@H](C(=O)N[C@@H](CC(C)C)C(=O)O)C(C)(C)C)C1=O (H-[Dmt][dR][X1]RRP[X2][Tle]L-OH) | 1.67 | 105 | 22.4 | 98 | 934 | 67 | 227 | 97 | 399 | 4710 | 1.72 | 4.56 |  | 1900 | 74 | Ratio Ki [20]: 2; Emax [15]: 20%; Ratio EC50 [21]: 13000
4 | Cc1cc(O)cc(C)c1C[C@H](NC(=O)[C@@H]1CCCN1C(=O)[C@H](CCCNC(=N)N)NC(=O)C[C@H](CCCNC(=N)N)NC(=O)CCN1Cc2ccccc2C[C@H](NC(=O)[C@@H](CCCNC(=N)N)NC(=O)[C@@H](N)Cc2c(C)cc(O)cc2C)C1=O)C(=O)N[C@H](C(=O)N[C@@H](CC(C)C)C(=O)O)C(C)(C)C (H-[Dmt][dR][X1][β3hR]RP[Dmt][Tle]L-OH) | 1.75 | 101 | 27.9 | 94 | 1070 | 68 | 305 | 99 | 158 | 4 | 0.003 | 28.7 | 46 | 0.86 | 114 | Activity [22]: Active; MPE [23]: >=80%
